Legend:
Type in all cases: functional, Homo sapiens
K562 = assay: Tested for cytotoxic activity against leukemia K-562 cell line
Outline: (§1)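 Screened in a panel of 60 human cancer cell lines. The read-out was LC50, the concentration needed for 50% cell kill. Values were reported as log LC50 in a mean graph and plotted against the log of the panel mean LC50.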

786-0 = assay: Tested for cytotoxic activity against renal cancer 786-0 cell line; outline: as §1
M19-MEL = assay: Tested for cytotoxic activity against melanoma M19-MEL cell line; outline: as §1
NCI-H522 = assay: Tested for cytotoxic activity against non-small cell lung cancer NCI-H522 cell line; outline: as §1
HOP-62 = assay: Tested for cytotoxic activity against non-small cell lung cancer HOP-62 cell line; outline: as §1
OVCAR-3 = assay: Tested for cytotoxic activity against ovarian cancer OVCAR -3 cell line; outline: as §1
NCI-H226 = assay: Tested for cytotoxic activity against non-small cell lung cancer NCI-H226 cell line; outline: as §1
CCRF-CEM = assay: Tested for cytotoxic activity against leukemia CCRF-CEM cell line; outline: as §1
U-251 = assay: Tested for cytotoxic activity against CNS cancer U251 cell line; outline: as §1
SNB-78 = assay: Tested for cytotoxic activity against CNS cancer SNB-78 cell line; outline: as §1
UACC-257 = assay: Tested for cytotoxic activity against melanoma UACC-257 cell line; outline: as §1
SK-OV-3 = assay: Tested for cytotoxic activity against ovarian cancer SK-OV-3 cell line; outline: as §1
KM12 = assay: Tested for cytotoxic activity against colon cancer KM-12 cell line; outline: as §1
SNB-75 = assay: Tested for cytotoxic activity against CNS cancer SNB-75 cell line; outline: as §1
DMS-114 = assay: Tested for cytotoxic activity against small cell lung cancer DMS114 cell line; outline: as §1
SNB-19 = assay: Tested for cytotoxic activity against CNS cancer SNB-19 cell line; outline: as §1
SF-539 = assay: Tested for cytotoxic activity against CNS cancer […] cell line; outline: as §1
OVCAR-5 = assay: Tested for cytotoxic activity against ovarian cancer OVCAR-5 cell line; outline: as §1
COLO 205 = assay: Tested for cytotoxic activity against colon cancer COLO 205 cell line; outline: as §1
MOLT-4 = assay: Tested for cytotoxic activity against leukemia MOLT-4 cell line; outline: as §1
DLD-1 = assay: Tested for cytotoxic activity against colon cancer DLD-1 cell line; outline: as §1
HOP-18 = assay: Tested for cytotoxic activity against non-small cell lung cancer HOP-18 cell line; outline: as §1
IGROV-1 = assay: Tested for cytotoxic activity against ovarian cancer IGROVI cell line; outline: as §1
NCI-H322M = assay: Tested for cytotoxic activity against non-small cell lung cancer NCI-H322M cell line; outline: as §1
M14 = assay: Tested for cytotoxic activity against melanoma M14 cell line; outline: as §1
UO-31 = assay: Tested for cytotoxic activity against renal cancer UO-31 cell line; outline: as §1
ACHN = assay: Tested for cytotoxic activity against renal cancer ACHN cell line; outline: as §1
OVCAR-8 = assay: Tested for cytotoxic activity against ovarian cancer OVCAR-8 cell line; outline: as §1
SF-295 = assay: Tested for cytotoxic activity against CNS cancer SF-295 cell line; outline: as §1
RXF 393 = assay: Tested for cytotoxic activity against renal cancer RXF-393 cell line; outline: as §1
CAKI-1 = assay: Tested for cytotoxic activity against renal cancer CAKI-1 cell line; outline: as §1
A549 = assay: Tested for cytotoxic activity against non-small cell lung cancer A549/ATCC cell line; outline: as §1
HT-29 = assay: Tested for cytotoxic activity against colon cancer HT-29 cell line; outline: as §1
SF-268 = assay: Tested for cytotoxic activity against CNS cancer […] cell line; outline: as §1
SK-MEL-28 = assay: Tested for cytotoxic activity against melanoma SK-MEL-28; outline: as §1
NCI-H23 = assay: Tested for cytotoxic activity against non-small cell lung cancer NCI-H23 cell line; outline: as §1
XF498 = assay: Tested for cytotoxic activity against CNS cancer XF498 cell line; outline: as §1
OVCAR-4 = assay: Tested for cytotoxic activity against ovarian cancer OVCAR-4 cell line; outline: as §1
TK-10 = assay: Tested for cytotoxic activity against renal cancer TK-10 cell line; outline: as §1
UACC-62 = assay: Tested for cytotoxic activity against melanoma UACC-62 cell line; outline: as §1
LOX IMVI = assay: Tested for cytotoxic activity against melanoma […] cell line; outline: as §1
SW-620 = assay: Tested for cytotoxic activity against colon cancer SW-620 cell line; outline: as §1
HOP-92 = assay: Tested for cytotoxic activity against non-small cell lung cancer HOP92 cell line; outline: as §1
LXFL 529 = assay: Tested for cytotoxic activity against non-small cell lung cancer LXFL-529L cell line; outline: as §1
KM-20L2 = assay: Tested for cytotoxic activity against colon cancer KM20L2 cell line; outline: as §1
EKVX = assay: Tested for cytotoxic activity against non-small cell lung cancer […] cell line; outline: as §1
SK-MEL-5 = assay: Tested for cytotoxic activity against melanoma SK-MEL-5 cell line; outline: as §1
SN12C = assay: Tested for cytotoxic activity against renal cancer SN12C cell line; outline: as §1
SK-MEL-2 = assay: Tested for cytotoxic activity against melanoma SK-MEL-2 cell line; outline: as §1
Malme-3M = assay: Tested for cytotoxic activity against melanoma MALME-3M cell line; outline: as §1

## CC(=O)OC1CCn2c1nc1c2C(=O)C(C)=C(N2CC2)C1=O (stereo not given)
K562
  LC50: >4
786-0
  LC50: 7.36
M19-MEL
  LC50: 5.12
NCI-H522
  LC50: <8
HOP-62
  LC50: <8
OVCAR-3
  LC50: 6.34
NCI-H226
  LC50: 7.09
CCRF-CEM
  LC50: >4
U-251
  LC50: 6.53
SNB-78
  LC50: 5.39
UACC-257
  LC50: 6.71
SK-OV-3
  LC50: 6.36
KM12
  LC50: 7.02
SNB-75
  LC50: 7.56
DMS-114
  LC50: >4
SNB-19
  LC50: 6.54
SF-539
  LC50: 7.89
OVCAR-5
  LC50: 6.53
COLO 205
  LC50: 4.82
MOLT-4
  LC50: >4
DLD-1
  LC50: 7.66
HOP-18
  LC50: 6.64
IGROV-1
  LC50: 5.85
NCI-H322M
  LC50: 6.63
M14
  LC50: <8
UO-31
  LC50: <8
ACHN
  LC50: 6.53
OVCAR-8
  LC50: 7.09
SF-295
  LC50: 6.47
RXF 393
  LC50: <8
CAKI-1
  LC50: 5.53
A549
  LC50: 5.44
HT-29
  LC50: 6.03
SF-268
  LC50: 5.67
SK-MEL-28
  LC50: 7.59
NCI-H23
  LC50: <8
XF498
  LC50: 7.09
OVCAR-4
  LC50: 7.19
TK-10
  LC50: 6.06
UACC-62
  LC50: <8
LOX IMVI
  LC50: <8
SW-620
  LC50: 6.22
HOP-92
  LC50: 5.14
LXFL 529
  LC50: 7.33
KM-20L2
  LC50: 6.64
EKVX
  LC50: 6.55
SK-MEL-5
  LC50: <8
SN12C
  LC50: 7.12
SK-MEL-2
  LC50: 7.61
Malme-3M
  LC50: 7.26
